# Measured values taken from ChEMBL document CHEMBL1147665, “Design, synthesis, and biological evaluation of 4-alkyliden-beta lactams: new products with promising antibiotic activity against resistant bacteria” (J Med Chem, 2006).
# Key:
# Format in all cases: functional
# Streptococcus pyogenes = experiment: Antibacterial activity against Streptococcus pyogenes
# Outline: (§1)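 Broth microdilution MIC per CLSI guidelines in Mueller-Hinton broth: serial 2-fold dilutions, inoculum 5 × 10⁵ CFU/mL in equal volume, 35 °C for 16-20 h. MIC = lowest concentration with no visible turbidity. Recent clinical isolates (43 total, Gram-positive and Gram-negative); values given as MIC ranges, MIC₅₀ and MIC₉₀ per species.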
# Streptococcus pneumoniae = experiment: Antibacterial activity against Streptococcus pneumoniae; outline: as §1
# Enterococcus = experiment: Antibacterial activity against Enterococcus spp; outline: as §1
# Staphylococcus aureus [1] = experiment: Antibacterial activity against methicillin-susceptible Staphylococcus aureus; outline: as §1
# [2] = test system: Staphylococcus epidermidis; experiment: Antibacterial activity against Staphylococcus epidermidis; outline: as §1
# Haemophilus influenzae = experiment: Antibacterial activity against Haemophilus influenzae; outline: as §1
# Staphylococcus aureus [3] = experiment: Antibacterial activity against methicillin-resistant Staphylococcus aureus
# Outline: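 Clinical isolates (3 MRSA in a 43-strain panel). Broth microdilution per CLSI, serial 2-fold dilutions in Mueller-Hinton broth, inoculum 5 × 10⁵ CFU/mL, 35 °C for 16-20 h. MIC = lowest concentration with no visible turbidity; reported as MIC range, MIC₅₀ and MIC₉₀ across isolates.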
Compound,MIC50 (Streptococcus pyogenes),MIC90 (Streptococcus pyogenes),MIC50 (Streptococcus pneumoniae),MIC90 (Streptococcus pneumoniae),MIC50 (Enterococcus),MIC90 (Enterococcus),MIC50 (Staphylococcus aureus [1]),MIC90 (Staphylococcus aureus [1]),MIC50 [2],MIC90 [2],MIC50 (Haemophilus influenzae),MIC90 (Haemophilus influenzae),MIC50 (Staphylococcus aureus [3]),MIC90 (Staphylococcus aureus [3])
CCOC(=O)/C=C1\NC(=O)[C@@H]1[C@@H](C)OC(=O)c1cc(OC)c(OC)c(OC)c1,128 µg/mL,> 128 µg/mL,128 µg/mL,128 µg/mL,> 128 µg/mL,> 128 µg/mL,> 128 µg/mL,> 128 µg/mL,128 µg/mL,> 128 µg/mL,128 µg/mL,> 128 µg/mL,,
CCOC(=O)/C=C1\NC(=O)[C@@H]1[C@@H](C)OC(=O)c1ccc(O)cc1,128 µg/mL,> 128 µg/mL,128 µg/mL,128 µg/mL,> 128 µg/mL,> 128 µg/mL,> 128 µg/mL,> 128 µg/mL,8 µg/mL,> 128 µg/mL,,,,
COc1cc(C(=O)O[C@H](C)[C@H]2C(=O)N/C2=C\C(=O)O)cc(OC)c1OC,> 128 µg/mL,> 128 µg/mL,128 µg/mL,128 µg/mL,> 128 µg/mL,> 128 µg/mL,> 128 µg/mL,> 128 µg/mL,> 128 µg/mL,> 128 µg/mL,128 µg/mL,128 µg/mL,,
C[C@@H](O[Si](C)(C)C(C)(C)C)[C@H]1C(=O)N/C1=C\C(=O)OCc1ccccc1,128 µg/mL,> 128 µg/mL,128 µg/mL,128 µg/mL,> 128 µg/mL,> 128 µg/mL,> 128 µg/mL,> 128 µg/mL,> 128 µg/mL,> 128 µg/mL,128 µg/mL,> 128 µg/mL,,
COc1cc(C(=O)O[C@H](C)[C@H]2C(=O)N/C2=C\C(=O)O)cc(OC)c1O,> 128 µg/mL,> 128 µg/mL,128 µg/mL,128 µg/mL,> 128 µg/mL,> 128 µg/mL,> 128 µg/mL,> 128 µg/mL,> 128 µg/mL,> 128 µg/mL,128 µg/mL,128 µg/mL,,
C[C@@H](O[Si](C)(C)C(C)(C)C)[C@H]1C(=O)N/C1=C\C(=O)OCc1cc(O)cc(O)c1,32 µg/mL,32 µg/mL,32 µg/mL,32 µg/mL,128 µg/mL,128 µg/mL,64 µg/mL,64 µg/mL,128 µg/mL,> 128 µg/mL,,,64 µg/mL,128 µg/mL
C[C@@H](O[Si](C)(C)C(C)(C)C)[C@H]1C(=O)N/C1=C\C(=O)OCc1cc(C(F)(F)F)cc(C(F)(F)F)c1,128 µg/mL,> 128 µg/mL,128 µg/mL,> 128 µg/mL,> 128 µg/mL,> 128 µg/mL,> 128 µg/mL,> 128 µg/mL,> 128 µg/mL,> 128 µg/mL,> 128 µg/mL,> 128 µg/mL,,
CCOC(=O)C[C@H]1NC(=O)[C@@H]1[C@@H](C)O[Si](C)(C)C(C)(C)C,> 128 µg/mL,> 128 µg/mL,> 128 µg/mL,> 128 µg/mL,> 128 µg/mL,> 128 µg/mL,> 128 µg/mL,> 128 µg/mL,> 128 µg/mL,> 128 µg/mL,128 µg/mL,> 128 µg/mL,,
CCOC(=O)/C=C1\NC(=O)[C@@H]1[C@@H](C)OC(=O)c1cc(OCc2ccccc2)c(O)c(OCc2ccccc2)c1,> 128 µg/mL,> 128 µg/mL,> 128 µg/mL,> 128 µg/mL,> 128 µg/mL,> 128 µg/mL,> 128 µg/mL,> 128 µg/mL,> 128 µg/mL,> 128 µg/mL,128 µg/mL,128 µg/mL,,
COc1cc(C(=O)O[C@H](C)[C@H]2C(=O)N/C2=C\C(=O)OCc2ccccc2)cc(OC)c1OC,128 µg/mL,> 128 µg/mL,> 128 µg/mL,> 128 µg/mL,128 µg/mL,> 128 µg/mL,8 µg/mL,16 µg/mL,4 µg/mL,16 µg/mL,> 128 µg/mL,> 128 µg/mL,128 µg/mL,128 µg/mL
C[C@@H](O[Si](C)(C)C(C)(C)C)[C@H]1C(=O)N/C1=C\C(=O)N[C@@H](Cc1ccc(O)cc1)C(=O)OC(C)(C)C,> 128 µg/mL,> 128 µg/mL,> 128 µg/mL,> 128 µg/mL,> 128 µg/mL,> 128 µg/mL,> 128 µg/mL,> 128 µg/mL,> 128 µg/mL,> 128 µg/mL,> 128 µg/mL,> 128 µg/mL,,
CCOC(=O)/C=C1\NC(=O)[C@@H]1[C@@H](C)OC(=O)c1cc(O)c(O)c(O)c1,> 128 µg/mL,> 128 µg/mL,128 µg/mL,> 128 µg/mL,> 128 µg/mL,> 128 µg/mL,128 µg/mL,128 µg/mL,16 µg/mL,64 µg/mL,128 µg/mL,128 µg/mL,128 µg/mL,128 µg/mL
C[C@@H](O)[C@H]1C(=O)N/C1=C\C(=O)O,128 µg/mL,128 µg/mL,128 µg/mL,128 µg/mL,> 128 µg/mL,> 128 µg/mL,> 128 µg/mL,> 128 µg/mL,> 128 µg/mL,> 128 µg/mL,> 128 µg/mL,> 128 µg/mL,,
CCOC(=O)/C=C1\NC(=O)[C@@H]1Cl,128 µg/mL,128 µg/mL,128 µg/mL,128 µg/mL,> 128 µg/mL,> 128 µg/mL,32 µg/mL,64 µg/mL,16 µg/mL,32 µg/mL,32 µg/mL,32 µg/mL,128 µg/mL,128 µg/mL
C[C@@H](O[Si](C)(C)C(C)(C)C)[C@H]1C(=O)N/C1=C/C(=O)OCc1ccccc1,64 µg/mL,64 µg/mL,32 µg/mL,32 µg/mL,64 µg/mL,64 µg/mL,128 µg/mL,> 128 µg/mL,128 µg/mL,> 128 µg/mL,128 µg/mL,128 µg/mL,> 128 µg/mL,
CCOC(=O)/C=C1\NC(=O)[C@@H]1[C@@H](C)OC(=O)c1ccccc1,> 128 µg/mL,> 128 µg/mL,> 128 µg/mL,> 128 µg/mL,> 128 µg/mL,> 128 µg/mL,> 128 µg/mL,> 128 µg/mL,> 128 µg/mL,> 128 µg/mL,> 128 µg/mL,> 128 µg/mL,,
CCOC(=O)/C=C1/NC(=O)[C@@H]1[C@@H](C)O[Si](C)(C)C(C)(C)C,128 µg/mL,128 µg/mL,128 µg/mL,128 µg/mL,> 128 µg/mL,> 128 µg/mL,> 128 µg/mL,> 128 µg/mL,128 µg/mL,128 µg/mL,128 µg/mL,128 µg/mL,128 µg/mL,
C[C@@H](O[Si](C)(C)C(C)(C)C)[C@H]1C(=O)N/C1=C\C(=O)O,128 µg/mL,> 128 µg/mL,128 µg/mL,128 µg/mL,128 µg/mL,128 µg/mL,> 128 µg/mL,> 128 µg/mL,> 128 µg/mL,> 128 µg/mL,> 128 µg/mL,> 128 µg/mL,,
C[C@@H](O[Si](C)(C)C(C)(C)C)[C@H]1C(=O)N/C1=C\C(=O)Oc1cc(O)cc(O)c1,16 µg/mL,16 µg/mL,16 µg/mL,16 µg/mL,64 µg/mL,64 µg/mL,32 µg/mL,32 µg/mL,32 µg/mL,64 µg/mL,,,32 µg/mL,64 µg/mL
O=C(O)/C=C1\NC(=O)[C@@H]1Cl,16 µg/mL,128 µg/mL,128 µg/mL,128 µg/mL,128 µg/mL,> 128 µg/mL,32 µg/mL,64 µg/mL,64 µg/mL,64 µg/mL,64 µg/mL,64 µg/mL,128 µg/mL,128 µg/mL
CCOC(=O)/C=C1\NC(=O)[C@@H]1[C@@H](C)O[Si](C)(C)C(C)(C)C,128 µg/mL,128 µg/mL,128 µg/mL,128 µg/mL,> 128 µg/mL,> 128 µg/mL,> 128 µg/mL,> 128 µg/mL,> 128 µg/mL,> 128 µg/mL,128 µg/mL,128 µg/mL,,
CCOC(=O)/C=C1\NC(=O)[C@@H]1[C@@H](C)OC(=O)c1cc(OCc2ccccc2)c(OCc2ccccc2)c(OCc2ccccc2)c1,> 128 µg/mL,> 128 µg/mL,> 128 µg/mL,> 128 µg/mL,> 128 µg/mL,> 128 µg/mL,> 128 µg/mL,> 128 µg/mL,> 128 µg/mL,> 128 µg/mL,> 128 µg/mL,> 128 µg/mL,,
CC1(C)S[C@@H]2[C@H](NC(=O)[C@H](N)c3ccc(O)cc3)C(=O)N2[C@H]1C(=O)O [AMOXICILLIN],< 0.06 µg/mL,< 0.06 µg/mL,0.12 µg/mL,8 µg/mL,2 µg/mL,2 µg/mL,1 µg/mL,8 µg/mL,1 µg/mL,4 µg/mL,1 µg/mL,64 µg/mL,64 µg/mL,128 µg/mL
